Data published in ChEMBL document CHEMBL1131058, “Studies on quinazolines and 1,2,4-benzothiadiazine 1,1-dioxides. 8.1, 2 synthesis and pharmacological evaluation of tricyclic fused quinazolines and 1,2,4-benzothiadiazine 1,1-dioxides as potential alpha1-adrenoceptor antagonists” (J Med Chem, 1998).

Experiments:
[1] = molecular target: T1, Adrenergic receptor alpha-1 (Rattus norvegicus, UniProt P15823+P23944+P43140); experiment: Binding affinity towards Alpha-1 adrenergic receptor measured by displacement of [3H]prazosin from rat brain cortex membranes; assay type: cell membranes, Membrane
T1 sequence (P15823 whole entry): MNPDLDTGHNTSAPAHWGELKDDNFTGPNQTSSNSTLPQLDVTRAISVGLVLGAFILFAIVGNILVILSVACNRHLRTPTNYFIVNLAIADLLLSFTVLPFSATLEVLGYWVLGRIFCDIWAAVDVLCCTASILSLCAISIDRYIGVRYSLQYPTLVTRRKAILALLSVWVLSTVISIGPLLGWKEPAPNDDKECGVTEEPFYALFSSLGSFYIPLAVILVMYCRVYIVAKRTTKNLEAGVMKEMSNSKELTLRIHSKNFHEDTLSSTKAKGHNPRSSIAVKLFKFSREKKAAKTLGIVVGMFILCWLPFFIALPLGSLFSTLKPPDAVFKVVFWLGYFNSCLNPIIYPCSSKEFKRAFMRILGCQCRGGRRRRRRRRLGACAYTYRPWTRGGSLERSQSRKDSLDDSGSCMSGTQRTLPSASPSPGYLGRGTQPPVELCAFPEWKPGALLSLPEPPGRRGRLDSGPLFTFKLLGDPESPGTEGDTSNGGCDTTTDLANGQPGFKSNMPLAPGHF
T1 sequence (P23944 whole entry): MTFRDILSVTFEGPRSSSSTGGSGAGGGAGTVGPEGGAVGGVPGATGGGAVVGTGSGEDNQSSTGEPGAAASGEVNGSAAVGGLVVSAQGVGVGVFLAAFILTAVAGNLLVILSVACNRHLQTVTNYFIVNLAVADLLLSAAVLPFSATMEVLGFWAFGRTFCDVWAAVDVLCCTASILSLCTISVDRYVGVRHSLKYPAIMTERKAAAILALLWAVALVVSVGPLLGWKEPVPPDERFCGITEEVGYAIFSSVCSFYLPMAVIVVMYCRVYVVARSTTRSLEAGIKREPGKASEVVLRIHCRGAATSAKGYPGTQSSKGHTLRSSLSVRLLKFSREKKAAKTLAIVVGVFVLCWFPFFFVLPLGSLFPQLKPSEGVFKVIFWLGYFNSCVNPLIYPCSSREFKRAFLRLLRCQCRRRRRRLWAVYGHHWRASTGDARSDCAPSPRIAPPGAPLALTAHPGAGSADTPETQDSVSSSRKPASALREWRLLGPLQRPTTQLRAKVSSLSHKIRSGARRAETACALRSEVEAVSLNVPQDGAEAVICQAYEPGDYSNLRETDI
T1 sequence (P43140 whole entry): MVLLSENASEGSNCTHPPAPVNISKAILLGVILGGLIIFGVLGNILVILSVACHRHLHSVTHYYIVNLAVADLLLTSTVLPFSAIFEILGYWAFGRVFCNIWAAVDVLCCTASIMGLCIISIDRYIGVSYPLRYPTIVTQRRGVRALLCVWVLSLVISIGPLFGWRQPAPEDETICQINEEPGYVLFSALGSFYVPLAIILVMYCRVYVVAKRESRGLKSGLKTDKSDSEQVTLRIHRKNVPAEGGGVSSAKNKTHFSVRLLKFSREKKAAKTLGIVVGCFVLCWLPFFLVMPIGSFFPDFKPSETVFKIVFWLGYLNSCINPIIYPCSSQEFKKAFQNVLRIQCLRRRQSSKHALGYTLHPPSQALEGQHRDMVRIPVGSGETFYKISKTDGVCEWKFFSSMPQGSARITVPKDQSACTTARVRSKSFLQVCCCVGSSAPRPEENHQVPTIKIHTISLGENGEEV
Method in brief: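 Triplicate competition binding against 0.2-0.25 nM [³H]prazosin in Tris buffer pH 7.4, 30 min at room temperature. Competitor range 0.1-200 nM. Nonspecific binding defined with 10 µM phentolamine. Reaction stopped by GF/B filtration with two cold Tris washes. Membrane protein 300-400 µg per assay. Ki calculated from the data; mean ± SEM of 3-6 experiments.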

[2] = molecular target: T2, Adrenergic receptor alpha-2 (Rattus norvegicus, UniProt P22086+P19328+P22909); experiment: Displacement of clonidine from Alpha-2 adrenergic receptor in rat brain cortex; assay type: tissue-based
T2 sequence (P22086 whole entry): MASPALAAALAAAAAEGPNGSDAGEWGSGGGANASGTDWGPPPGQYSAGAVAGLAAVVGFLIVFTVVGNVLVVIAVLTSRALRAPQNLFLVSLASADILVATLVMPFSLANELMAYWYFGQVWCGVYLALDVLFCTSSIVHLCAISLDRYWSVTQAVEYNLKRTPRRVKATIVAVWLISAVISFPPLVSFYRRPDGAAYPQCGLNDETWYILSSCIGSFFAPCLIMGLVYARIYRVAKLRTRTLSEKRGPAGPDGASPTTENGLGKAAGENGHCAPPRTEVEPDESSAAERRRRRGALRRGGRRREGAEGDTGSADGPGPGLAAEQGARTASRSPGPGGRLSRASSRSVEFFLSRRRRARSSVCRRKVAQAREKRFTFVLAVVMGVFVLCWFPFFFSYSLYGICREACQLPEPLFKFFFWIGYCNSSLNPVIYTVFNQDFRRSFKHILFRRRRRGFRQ
T2 sequence (P19328 whole entry): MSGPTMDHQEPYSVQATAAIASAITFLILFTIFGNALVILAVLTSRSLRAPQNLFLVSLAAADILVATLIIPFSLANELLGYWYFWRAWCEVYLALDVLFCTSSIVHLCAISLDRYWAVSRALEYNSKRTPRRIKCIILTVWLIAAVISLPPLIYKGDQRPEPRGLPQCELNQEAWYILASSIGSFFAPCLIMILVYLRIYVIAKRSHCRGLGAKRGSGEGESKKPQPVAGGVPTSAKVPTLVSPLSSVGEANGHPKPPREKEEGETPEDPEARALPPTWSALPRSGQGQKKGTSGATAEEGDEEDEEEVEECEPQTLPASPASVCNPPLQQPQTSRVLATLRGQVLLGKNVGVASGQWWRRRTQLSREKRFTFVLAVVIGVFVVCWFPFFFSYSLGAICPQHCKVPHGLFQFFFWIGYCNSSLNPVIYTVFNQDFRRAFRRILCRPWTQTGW
T2 sequence (P22909 whole entry): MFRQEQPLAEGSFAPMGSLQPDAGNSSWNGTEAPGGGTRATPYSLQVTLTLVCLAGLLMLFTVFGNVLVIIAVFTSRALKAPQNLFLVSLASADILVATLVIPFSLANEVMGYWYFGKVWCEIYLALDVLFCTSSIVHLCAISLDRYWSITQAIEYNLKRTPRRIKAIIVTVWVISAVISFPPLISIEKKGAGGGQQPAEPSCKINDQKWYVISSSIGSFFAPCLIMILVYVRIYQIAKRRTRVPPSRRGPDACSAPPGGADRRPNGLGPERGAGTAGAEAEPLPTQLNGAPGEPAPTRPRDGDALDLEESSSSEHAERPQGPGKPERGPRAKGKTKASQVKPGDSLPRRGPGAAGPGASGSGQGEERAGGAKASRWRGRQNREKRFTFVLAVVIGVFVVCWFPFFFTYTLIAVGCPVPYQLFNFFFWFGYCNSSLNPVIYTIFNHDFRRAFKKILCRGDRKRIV
Method in brief: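 α2 competition binding run in triplicate with 1 nM [³H]clonidine plus 10 mM MgCl₂ in Tris pH 7.4, 30 min at room temperature. Test compounds at 1-100 µM. Nonspecific binding defined with 10 µM clonidine. Membranes collected on GF/B filters and washed twice with cold Tris. Protein 300-400 µg per assay. Ki given as mean ± SEM of 3-6 experiments.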

[3] = Selectivity ratio for binding affinity towards alpha2 and alpha-1 adrenoceptors
Method in brief: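 Ratio of α2 Ki ([³H]clonidine binding) to α1 Ki ([³H]prazosin binding), both measured in rat cortical membrane competition assays.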

| Compound | Ki [1] [µM] | Ki [2] [µM] | Ratio [3] |
| --- | --- | --- | --- |
| COc1ccccc1N1CCN(CC2CN=C3Nc4ccccc4S(=O)(=O)N32)CC1 (stereo not given) | 0.00495 | 0.46 | 93 |
| Oc1nc2ccccc2c2nc(CN3CCN(c4ccccc4Cl)CC3)cn12 | 0.00929 | 4.51 | 486 |
| Oc1nc2ccccc2c2nc(CN3CCN(c4ccccc4Cl)CC3)c(Br)n12 | > 10 | – | – |
| COc1ccccc1N1CCN(CC2CSc3nc4ccccc4c(=O)n32)CC1 (stereo not given) | > 10 | – | – |
| O=S1(=O)c2ccccc2NC2=NCC(CN3CCN(c4ccccc4Cl)CC3)N21 (stereo not given) | 0.0118 | 2.29 | 194 |
| O=c1c2ccccc2nc2scc(CN3CCN(c4ccccc4Cl)CC3)n12 | > 10 | – | – |
| COc1ccccc1N1CCN(Cc2c(Br)sc3nc4ccccc4c(=O)n23)CC1 | > 10 | – | – |
| COc1ccccc1N1CCN(Cc2csc3nc4ccccc4c(=O)n23)CC1 | > 10 | – | – |
| Cn1c(=O)n2cc(CN3CCN(c4ccccc4Cl)CC3)nc2c2ccccc21 | 0.0141 | 0.513 | 36 |
| Oc1nc2ccccc2c2nc(Br)c(CN3CCN(c4ccccc4Cl)CC3)n12 | > 10 | – | – |
| Cn1c(=O)n2c(CN3CCN(c4ccccc4Cl)CC3)cnc2c2ccccc21 | 0.00428 | 0.525 | 123 |
| COc1ccccc1N1CCN(Cc2nc3c4ccccc4nc(O)n3c2Br)CC1 | > 10 | – | – |
| O=c1c2ccccc2nc2sc(Br)c(CN3CCN(c4ccccc4Cl)CC3)n12 | > 10 | – | – |
| COc1ccccc1N1CCN(CC2CN=C3Nc4ccccc4C(=O)N32)CC1 (stereo not given) | 0.186 | – | – |

Next, values leading:

| Ki [1] [µM] | Ki [2] [µM] | Ratio [3] | Compound |
| --- | --- | --- | --- |
| > 10 | – | – | Cn1c(=O)n2c(CN3CCN(c4ccccc4Cl)CC3)c(Br)nc2c2ccccc21 |
| > 10 | – | – | COc1ccccc1N1CCN(Cc2nc3c4ccccc4n(C)c(=O)n3c2Br)CC1 |
| > 10 | – | – | Cn1c(=O)n2c(Br)c(CN3CCN(c4ccccc4Cl)CC3)nc2c2ccccc21 |
| > 10 | – | – | COc1ccccc1N1CCN(Cc2c(Br)nc3c4ccccc4n(C)c(=O)n23)CC1 |
| 0.0061 | 3.09 | 506 | COc1ccccc1N1CCN(Cc2cnc3c4ccccc4n(C)c(=O)n23)CC1 |
| 0.0065 | 3.25 | 499 | COc1ccccc1N1CCN(Cc2cn3c(=O)n(C)c4ccccc4c3n2)CC1 |
| > 10 | – | – | COc1ccccc1N1CCN(Cc2c(Br)nc3c4ccccc4nc(O)n23)CC1 |
